Activity calls are given as the source filed them. The calls are words filed in the database; no cut-off is given here.
Tests used:
Saccharomyces cerevisiae = experiment: Toxicity in PSI yeast spheroplast cells infected with yeast prion protein Sup35; assay type: organism-based
Mus musculus [1] = organism: Mus musculus; experiment: Inhibition of mouse prion protein (89-230) assessed as inhibition of amyloid polymerization at 25 uM by thioflavin T fluorescence assay relative to untreated control
Method in brief: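 Mouse prion protein (recMoPrP) fibrillization monitored by thioflavin T fluorescence; reactions contained 3 M urea.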

[2] = biological target: T1, Eukaryotic peptide chain release factor GTP-binding subunit (Saccharomyces cerevisiae) (UniProt P05453); experiment: Inhibition of polyhistidine tagged yeast prion protein Sup35 expressed in Escherichia coli BL21 (DE3) assessed as inhibition of amyloid polymerization at 10 uM in presence of 5 mg/ml BSA by thioflavin T fluorescence assay relative to untreated control
T1 sequence (whole entry): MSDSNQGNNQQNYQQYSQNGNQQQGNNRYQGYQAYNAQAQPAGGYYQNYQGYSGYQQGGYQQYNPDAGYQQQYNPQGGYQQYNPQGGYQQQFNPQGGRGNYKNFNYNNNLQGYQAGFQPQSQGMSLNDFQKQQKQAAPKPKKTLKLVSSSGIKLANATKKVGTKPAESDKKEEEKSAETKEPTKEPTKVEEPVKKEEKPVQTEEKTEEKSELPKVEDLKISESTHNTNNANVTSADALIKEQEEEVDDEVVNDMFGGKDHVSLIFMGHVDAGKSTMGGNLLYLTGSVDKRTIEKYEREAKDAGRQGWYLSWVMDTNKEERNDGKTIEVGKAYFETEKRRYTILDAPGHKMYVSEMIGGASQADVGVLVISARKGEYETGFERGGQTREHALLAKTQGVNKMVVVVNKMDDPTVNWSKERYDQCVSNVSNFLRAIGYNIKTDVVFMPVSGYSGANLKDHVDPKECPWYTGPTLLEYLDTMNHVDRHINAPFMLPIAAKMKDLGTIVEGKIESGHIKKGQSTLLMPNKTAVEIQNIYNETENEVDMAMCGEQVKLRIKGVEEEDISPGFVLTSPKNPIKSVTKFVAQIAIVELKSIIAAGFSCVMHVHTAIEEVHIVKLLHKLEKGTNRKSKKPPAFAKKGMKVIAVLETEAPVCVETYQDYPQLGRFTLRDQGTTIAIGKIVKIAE
Method in brief: (§1)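 Sup35 fibrillization followed by thioflavin T fluorescence in seeded and unseeded polymerization reactions. For BSA lines, BSA added from a 20 mg ml−1 solution to a final 5 mg ml−1. Inhibition is relative to untreated reactions.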

[3] = biological target: T1, Eukaryotic peptide chain release factor GTP-binding subunit (Saccharomyces cerevisiae); experiment: Inhibition of polyhistidine tagged yeast prion protein Sup35 expressed in Escherichia coli BL21 (DE3) assessed as inhibition of amyloid polymerization at 10 uM by thioflavin T fluorescence assay relative to untreated control; method in brief: as §1
[4] = Inhibition of dynamic light scattering at 2 uM by thioflavin T fluorescence assay relative to untreated control; assay type: physicochemical
Method in brief: (§2)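 Sup35 polymerization followed by dynamic light scattering rather than ThT fluorescence, as a control for spectroscopic interference; percent inhibition of the DLS signal.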

[5] = biological target: T1, Eukaryotic peptide chain release factor GTP-binding subunit (Saccharomyces cerevisiae); experiment: Inhibition of polyhistidine tagged yeast prion protein Sup35 expressed in Escherichia coli BL21 (DE3) assessed as coating of prion protein with […] particles at 100 uM by transmission electron microscopy
Method in brief: (§3)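 Preformed fibres (recMoPrP at 50 μM compound, Sup35 at 100 μM compound) were mixed with compound, then examined by transmission electron microscopy for colloidal particles coating the fibres.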

[6] = Inhibition of dynamic light scattering at 20 uM by thioflavin T fluorescence assay relative to untreated control; assay type: physicochemical; method in brief: as §2
[7] = biological target: T1, Eukaryotic peptide chain release factor GTP-binding subunit (Saccharomyces cerevisiae); experiment: Inhibition of polyhistidine tagged yeast prion protein Sup35 expressed in Escherichia coli BL21 (DE3) assessed as inhibition of amyloid polymerization at 30 uM by thioflavin T fluorescence assay relative to untreated control; method in brief: as §1
[8] = biological target: T2, Eukaryotic peptide chain release factor GTP-binding subunit (Saccharomyces cerevisiae, UniProt P05453); experiment: Inhibition of polyhistidine tagged yeast prion protein Sup35 expressed in Escherichia coli BL21 (DE3) assessed as inhibition of amyloid polymerization by thioflavin T fluorescence assay relative to untreated control; method in brief: as §1
T2 sequence (P05453 whole entry): T1 sequence (whole entry)

[9] = biological target: T1, Eukaryotic peptide chain release factor GTP-binding subunit (Saccharomyces cerevisiae); experiment: Inhibition of yeast prion protein Sup35 infection of PSI yeast spheroplast cells at 200 uM
Method in brief: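 Yeast made infection-competent by enzymatic digestion of the cell wall, then exposed to Sup35 prion with compound; infectivity scored. EC50 derived from a 40–200 μM concentration series.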

[10] = biological target: T1, Eukaryotic peptide chain release factor GTP-binding subunit (Saccharomyces cerevisiae); experiment: Inhibition of polyhistidine tagged yeast prion protein Sup35 expressed in Escherichia coli BL21 (DE3) assessed as inhibition of amyloid polymerization at 30 uM in presence of 5 mg/ml BSA by thioflavin T fluorescence assay relative to untreated control; method in brief: as §1
[11] = biological target: T1, Eukaryotic peptide chain release factor GTP-binding subunit (Saccharomyces cerevisiae); experiment: Inhibition of polyhistidine tagged yeast prion protein Sup35 expressed in Escherichia coli BL21 (DE3) assessed as inhibition of fiber formation at 100 uM by transmission electron microscopy
Method in brief: (§4)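 Transmission electron microscopy of recMoPrP (50 μM compound) or Sup35 (100 μM compound) polymerized in the presence of compound, scored for fibre formation.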

Mus musculus [12] = organism: Mus musculus; settings: at 50 µM
[13] = Inhibition of Beta-lactamase at 35 uM by nitrocefin hydrolysis assay
[14] = Inhibition of Beta-lactamase at 35 uM in presence of 0.01% Triton X-100 by nitrocefin hydrolysis assay
[15] = biological target: T1, Eukaryotic peptide chain release factor GTP-binding subunit (Saccharomyces cerevisiae); settings: at 50 µM
[16] = biological target: T1, Eukaryotic peptide chain release factor GTP-binding subunit (Saccharomyces cerevisiae); settings: at 50 µM; remark: listed apart in the source
[17] = biological target: T1, Eukaryotic peptide chain release factor GTP-binding subunit (Saccharomyces cerevisiae); experiment: Inhibition of polyhistidine tagged yeast prion protein Sup35 expressed in Escherichia coli BL21 (DE3) assessed as inhibition of amyloid polymerization at 5 uM by thioflavin T fluorescence assay relative to untreated control; method in brief: as §1
[18] = Inhibition of Beta-lactamase at 4 uM by nitrocefin hydrolysis assay
[19] = Inhibition of Beta-lactamase at 4 uM in presence of 0.01% Triton X-100 by nitrocefin hydrolysis assay
[20] = biological target: T1, Eukaryotic peptide chain release factor GTP-binding subunit (Saccharomyces cerevisiae); experiment: Inhibition of polyhistidine tagged yeast prion protein Sup35 expressed in Escherichia coli BL21 (DE3) assessed as inhibition of amyloid polymerization at 5 uM in presence of 5 mg/ml BSA by thioflavin T fluorescence assay relative to untreated control; method in brief: as §1
Mus musculus [21] = organism: Mus musculus; experiment: Inhibition of mouse prion protein (89-230) assessed as assessed as coating of prion protein with […] particles at 50 uM by transmission electron microscopy; method in brief: as §3
Mus musculus [22] = organism: Mus musculus; experiment: Inhibition of mouse prion protein (89-230) assessed as assessed as inhibition of fiber formation at 50 uM by transmission electron microscopy; method in brief: as §4

Oc1ccc(/N=N/c2ccc(Br)cc2)cc1
Activity (Saccharomyces cerevisiae): Toxic | inhibition (Mus musculus [1]): 100% | inhibition [2]: 2.1% | inhibition [3]: 36.4%

O=C1C(I)=CC(=C(c2ccccc2C(=O)O)C2C=C(I)C(=O)C(I)=C2)C=C1I [TERAIODOPHENOLPHATHALIN]
inhibition (INH) [4]: 30% | inhibition [5]: Active | inhibition (INH) [6]: 99% | inhibition [7]: 99.3% | IC50 [8]: 2500 nM | inhibition [9]: Active | inhibition [10]: 6.8% | inhibition [11]: Active | inhibition (Mus musculus [12]): 0%

Cc1cc(/N=N/c2ccc(-c3ccc(/N=N/c4cc(C)c(O)c(C(=O)O)c4)cc3)cc2)c(C(=O)O)cc1O
inhibition [13]: 50% | inhibition [14]: 0%

CCN(CC)CC(=O)Nc1c(C)cccc1C
inhibition (Mus musculus [1]): 0% | inhibition [15]: 0% | inhibition [16]: 1.1% | inhibition [9]: Active

Nc1c(/N=N/c2ccc(-c3ccc(/N=N/c4cc(S(=O)(=O)O)c5ccccc5c4N)cc3)cc2)cc(S(=O)(=O)O)c2ccccc12
inhibition [17]: 100% | inhibition [18]: 92% | inhibition [19]: 20% | inhibition [20]: 100% | inhibition (Mus musculus [12]): 100%

CC(=O)c1c(O)c(C)c(O)c(Cc2c(O)c3c(c(C(=O)/C=C/c4ccccc4)c2O)OC(C)(C)C=C3)c1O
inhibition (Mus musculus [1]): 71.1% | inhibition (Mus musculus [21]): Active | inhibition (Mus musculus [22]): Active | inhibition [7]: 99.4% | inhibition [9]: Active | inhibition [10]: 40.5%

Clc1ccc(CSC(Cn2ccnc2)c2ccc(Cl)cc2Cl)cc1 (stereo not drawn)
inhibition [15]: 10.1% | inhibition [16]: 75.5% | inhibition (Mus musculus [12]): 100%

Reference: ChEMBL document CHEMBL1212700, “Small-molecule aggregates inhibit amyloid polymerization” (Nat Chem Biol, 2008)
